tolC growth inh – growth inhibitors of E. coli BW25113 tolC mutant; growth inhibition, % at 10 µM (by protocol); hit rate 2.2% among 65,000; AID 573; OD615;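 active means growth inhibition at or above a cutoff equal to the mean over every tested compound plus 3 SD, cut at about 60% in these data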;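 further: growth measured after 20 h incubation at 37 °C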
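Test system: E. coli BW25113 ΔtolC::kan bacteria; incubation: 37 °C, 20 h exposure; medium: LB broth supplemented with 50 µg/mL kanamycin; read-out basis: percent growth inhibition; signal: A615 absorbance measurement; compound: 10 µM final, single dose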
PostGolgi yeast – growth inhibition of a yeast mutant, post-Golgi transport screen; post-Golgi transport phenotypic cell assay; inhibition, % at 10 µM; hit rate 0.9% among 98,000;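 further: yeast cells grown in 1536-well plates; yeast grown about 18 h at 30C before absorbance read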
E coli WT exp – blocks growth of wild type E. coli BW25113. OD600 absorbance. growth inhibition, % at 100 µM. hit rate 0.15% among 98,000. AID 710;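 active means growth inhibition above about 50% at one test dose, limit read from the data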;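 further: growth measured after 20 h incubation at 37 °C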
Cav3 T inh – inhibitors of human Cav3.2 T-type calcium channel. AID 449739. Cav3.2-expressing cells, Fluo-4 calcium fluorescence FDSS; stronger effect = lower value. B-score at 10 µM. hit rate 4% among 100,000. O95180;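 active means single-dose well whose peak fluorescence ratio is a statistical outlier from its plate by either plate-standardised score or position-corrected B-score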
Target sequence (O95180 whole entry, looked up): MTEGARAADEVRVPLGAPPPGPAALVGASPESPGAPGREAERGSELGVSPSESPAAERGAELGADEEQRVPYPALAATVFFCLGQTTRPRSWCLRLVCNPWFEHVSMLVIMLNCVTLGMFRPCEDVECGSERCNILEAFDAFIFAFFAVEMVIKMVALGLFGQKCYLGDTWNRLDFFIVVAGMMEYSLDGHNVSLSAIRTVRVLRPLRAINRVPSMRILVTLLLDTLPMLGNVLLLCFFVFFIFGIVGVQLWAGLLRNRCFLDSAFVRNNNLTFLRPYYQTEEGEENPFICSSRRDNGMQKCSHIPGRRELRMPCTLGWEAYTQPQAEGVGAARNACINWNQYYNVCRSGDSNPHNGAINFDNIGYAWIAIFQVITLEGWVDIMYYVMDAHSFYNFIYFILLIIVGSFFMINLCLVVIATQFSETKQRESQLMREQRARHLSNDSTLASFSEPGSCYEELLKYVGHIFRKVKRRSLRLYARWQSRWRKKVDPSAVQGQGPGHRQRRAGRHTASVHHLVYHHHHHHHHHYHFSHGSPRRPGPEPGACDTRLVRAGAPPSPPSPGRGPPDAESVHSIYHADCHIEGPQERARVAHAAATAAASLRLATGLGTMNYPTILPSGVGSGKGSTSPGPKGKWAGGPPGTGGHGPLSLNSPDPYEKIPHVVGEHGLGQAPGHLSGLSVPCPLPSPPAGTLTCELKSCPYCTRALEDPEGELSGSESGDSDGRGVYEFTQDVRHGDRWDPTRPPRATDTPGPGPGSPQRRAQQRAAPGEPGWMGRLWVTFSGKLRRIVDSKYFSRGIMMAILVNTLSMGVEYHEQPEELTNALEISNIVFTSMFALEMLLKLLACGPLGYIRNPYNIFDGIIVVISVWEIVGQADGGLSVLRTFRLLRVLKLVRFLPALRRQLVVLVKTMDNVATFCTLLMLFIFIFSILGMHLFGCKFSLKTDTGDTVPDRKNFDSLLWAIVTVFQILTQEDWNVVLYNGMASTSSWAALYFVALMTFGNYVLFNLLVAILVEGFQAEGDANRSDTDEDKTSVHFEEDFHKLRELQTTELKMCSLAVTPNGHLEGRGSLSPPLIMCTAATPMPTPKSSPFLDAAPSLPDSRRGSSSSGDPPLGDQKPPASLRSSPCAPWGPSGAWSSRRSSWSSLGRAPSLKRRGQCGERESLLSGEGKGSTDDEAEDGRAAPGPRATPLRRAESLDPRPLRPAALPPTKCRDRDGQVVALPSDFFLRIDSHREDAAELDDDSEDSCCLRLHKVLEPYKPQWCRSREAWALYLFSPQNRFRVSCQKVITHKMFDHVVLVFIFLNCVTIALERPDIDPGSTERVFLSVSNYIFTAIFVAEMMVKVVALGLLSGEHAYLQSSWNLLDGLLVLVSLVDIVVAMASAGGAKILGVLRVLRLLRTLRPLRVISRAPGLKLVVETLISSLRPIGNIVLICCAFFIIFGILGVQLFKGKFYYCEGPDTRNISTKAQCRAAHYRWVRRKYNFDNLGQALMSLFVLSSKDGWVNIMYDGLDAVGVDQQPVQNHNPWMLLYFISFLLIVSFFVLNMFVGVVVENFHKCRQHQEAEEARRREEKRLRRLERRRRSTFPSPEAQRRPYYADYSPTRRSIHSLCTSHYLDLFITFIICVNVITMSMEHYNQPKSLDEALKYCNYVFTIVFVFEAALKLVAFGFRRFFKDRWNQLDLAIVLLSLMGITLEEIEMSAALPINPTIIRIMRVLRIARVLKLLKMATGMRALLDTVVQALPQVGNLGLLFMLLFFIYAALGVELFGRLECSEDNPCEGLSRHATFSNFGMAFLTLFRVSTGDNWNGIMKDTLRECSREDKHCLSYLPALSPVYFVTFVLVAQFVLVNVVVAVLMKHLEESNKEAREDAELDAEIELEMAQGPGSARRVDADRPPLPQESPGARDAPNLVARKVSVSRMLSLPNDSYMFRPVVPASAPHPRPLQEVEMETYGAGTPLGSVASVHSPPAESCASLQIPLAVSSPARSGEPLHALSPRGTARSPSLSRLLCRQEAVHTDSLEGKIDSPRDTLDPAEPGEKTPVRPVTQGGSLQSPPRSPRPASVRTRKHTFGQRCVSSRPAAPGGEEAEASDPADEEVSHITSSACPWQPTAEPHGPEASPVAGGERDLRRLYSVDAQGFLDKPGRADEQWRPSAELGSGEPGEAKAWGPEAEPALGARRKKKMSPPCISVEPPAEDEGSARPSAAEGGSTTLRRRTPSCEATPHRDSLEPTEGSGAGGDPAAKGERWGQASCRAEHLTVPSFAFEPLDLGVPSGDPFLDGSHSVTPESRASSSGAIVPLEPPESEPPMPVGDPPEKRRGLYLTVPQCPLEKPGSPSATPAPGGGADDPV
PostGolgi ctrl – growth of the yeast control strain, post-Golgi counter-screen. efflux-deficient yeast background strain, growth absorbance A615, 16 h. inhibition, % at 10 µM. hit rate 5% among 98,000
Large screens that a line does not name were inactive; ! = a repeat was not active. In the library only some 8.4% were active in any assay of this set; here they are far more common. Unless noted, no stated cut-off is given here; in the data, active means inhibition above about 30%; inactive means the rest.

Cc1ccc(O)c(NC(=O)c2cc3nc4c(c(C(F)(F)F)n3n2)CCc2ccccc2-4)c1	PostGolgi ctrl 35 (no result: tolC growth inh)
Cc1cccc(NC(=O)c2ccccc2OCC(=O)c2ccccc2)c1	PostGolgi ctrl 30 (no result: tolC growth inh)
CC(CCc1ccccc1)NC(=O)CN1CCN(Cc2ccc(Cl)cc2)C1=O (configuration not stated)	Cav3 T inh -8.2 (no result: tolC growth inh)
O=S(=O)(NCCOCCNS(=O)(=O)c1ccccc1)c1ccccc1	none (no result: Cav3 T inh)
CCSc1nnc(NC(=O)CSc2nccn2-c2cccc(C)c2C)s1	tolC growth inh 84, Cav3 T inh -7.1
CCOc1cc(/C=N/NC(=O)CNc2ccc(C)cc2)ccc1OC(=O)c1ccccc1	none (no result: tolC growth inh)
c1ccc(OCCCc2nc(-c3ccccn3)no2)cc1	none
COc1ccc(C2C3=C(CCCC3=O)Nc3nc(-c4cc(OC)c(OC)c(OC)c4)nn32)cc1OC (configuration not stated)	PostGolgi yeast 32.6
CCOc1nc(SC(C(C)=O)C(=O)Nc2ccccc2)nc(N(C)C)n1 (configuration not stated)	none
Cc1ccc(S(=O)(=O)CCC(=O)O)cc1C	none (no result: tolC growth inh, PostGolgi yeast, E coli WT exp, PostGolgi ctrl)
COc1cc(/C=N/NC(=O)c2cnn3c(C)cc(-c4ccccc4)nc23)ccc1O	PostGolgi ctrl 34 (no result: tolC growth inh)
CCc1c(C(=O)Nc2ncn(Cc3cccc(C)c3)n2)csc1C	tolC growth inh 62
CCOc1ccccc1C(=O)NC(C)c1ccc2c(c1)OCO2 (configuration not stated)	none
S=C1NC[C@H](CC2CCCCC2)N1CC1CCCCC1	none (no result: tolC growth inh, PostGolgi yeast, E coli WT exp, PostGolgi ctrl)
COc1ccc(-c2cnc(SCC(=O)Nc3ccc4c(c3)OCO4)n2Cc2ccco2)cc1	tolC growth inh 66, Cav3 T inh -4.1
CC1=CC(=O)c2c(O)ccc(O)c2C1=O	Cav3 T inh -5.5 (no result: tolC growth inh, PostGolgi yeast, E coli WT exp, PostGolgi ctrl)
O=C(Nc1ccccc1)N1CCN2C(=O)c3ccccc3C12c1ccccc1 (configuration not stated)	Cav3 T inh -6.87
CS(=O)(=O)N1CCC(C(=O)N2CCC(Cc3ccccc3)CC2)CC1	none
CC(=O)n1nc2nc(C)cc(C)c2c1N	none
CCCSc1nnc(N2C(=O)CC(c3ccsc3)C3=C2CCCC3=O)s1 (configuration not stated)	PostGolgi ctrl 48
O=S(=O)(NCCOCC(F)(F)F)c1ccc2oc3ccccc3c2c1	Cav3 T inh -4.3
CCCSc1nc2c(=O)[nH][nH]c(=O)c2n1Cc1ccccc1	none (no result: tolC growth inh, PostGolgi yeast, E coli WT exp, PostGolgi ctrl)
Cc1cccc(OCc2n[nH]c(=S)n2C2CCCCC2)c1	none (no result: tolC growth inh, PostGolgi yeast, E coli WT exp, PostGolgi ctrl)
O=C(COc1ccccc1)Nc1nnc(-c2ccccc2)o1	none
CCC(C)NC(=O)CCS(=O)(=O)c1ccc2c(c1)n(C)c(=O)c(=O)n2C (configuration not stated)	none
Cc1cccc(C2Nc3ccccc3C(=O)N2CCc2ccccc2)n1 (configuration not stated)	none
O=C(Nc1cccc(-c2nnc(-c3ccccc3)o2)c1)c1ccc(Br)o1	tolC growth inh 84, PostGolgi ctrl 38
CC1(C)Cc2ccccc2-c2nnc(-c3ccc4ccccc4n3)n21	none (no result: tolC growth inh, PostGolgi yeast, E coli WT exp, PostGolgi ctrl)
C=CC[C@]12C[C@@H](OC)C(=O)C=C1O[C@@H](c1ccc(OC)c(OC)c1)[C@H]2C	none (no result: tolC growth inh, PostGolgi yeast, E coli WT exp, PostGolgi ctrl)
Clc1ccc(-n2nnnc2SCc2c(-c3ccccc3)nc3sccn23)cc1	PostGolgi ctrl 35
NC(=O)C1CCN(C(=O)CSc2nc3c(c(-c4ccccc4)n2)CCCC3)CC1	none
CCc1ccc(-c2nc(CSCC(=O)N3CCN(c4ccccn4)CC3)c(C)o2)cc1	Cav3 T inh -6.8
CCOc1ccc(-c2nc(N)ncc2Oc2ccccc2Br)c(O)c1	PostGolgi ctrl 55 (no result: tolC growth inh)
Cc1ccc(C)c(N2CCN(C(=O)c3ccc(CS(=O)(=O)c4ccccc4C)o3)CC2)c1	PostGolgi ctrl 37.7 (no result: Cav3 T inh)
O=C(CCCCCn1c(=O)[nH]c2ccsc2c1=O)N1CCN(C2CCCCC2)CC1	none
Cc1ccc(S(=O)(=O)N2CCOCC2)cc1C(=O)OCC(=O)N1CCc2ccccc2C1	none
c1ccc(CSc2nnc(-c3ccco3)n2Cc2ccco2)cc1	none
O=[N+]([O-])c1cccnc1NCCNc1ncc(C(F)(F)F)cc1Cl	PostGolgi ctrl 35 (no result: tolC growth inh)
O=C(O)C(Cc1ccccc1)n1cccc1 (configuration not stated)	none

Screening results: PubChem, several laboratories
